Key:
[1] = Retardation factor of the compound using 1-butanol-pyridine-0.6 M ammonium acetate in 0.1% aqueous acetic acid at ratio of 5:3:11 (v/v) as solvent system by partition chromatography; type: physicochemical; conditions: buffer
[2] = Retardation factor of the compound using 1-butanol-pyridine-acetic acid-water at ratio of 6.0:6.0:1.2:4.8 as solvent system by thin layer chromatography; type: physicochemical; conditions: buffer
[3] = Retardation factor of the compound using 1-butanol-acetic acid-water at ratio of 4:3:3 as solvent system by thin layer chromatography; type: physicochemical; conditions: buffer
[4] = Retardation factor of the compound measured at 400 V for 4 hrs by paper electrophoresis; type: physicochemical
[5] = biological target: T1, Opioid receptor (Rattus norvegicus) (UniProt P33533+P34975+P33535); test: Displacement of [3H]naloxone from opioid receptor in rat brain after 30 mins; type: tissue-based
Summary of the method: (§1)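 Rat brain homogenate (2-mL aliquots, ca. 1 mg wet weight) incubated with […] [3H]naloxone (25 Ci/mmol) for 30 min at 25 °C, with test peptides at three to five concentrations. Each concentration run as three separate sets of duplicates. ID50 taken from log-probit plots. The relative value is expressed against natural sheep beta-endorphin.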

[6] = biological target: T1, Opioid receptor (Rattus norvegicus); test: Displacement of [3H]naloxone from opioid receptor in rat brain after 30 mins relative to natural sheep beta-endorphin; type: tissue-based; summary of the method: as §1
[7] = biological target: T1, Opioid receptor (Rattus norvegicus); test: Modulation of opioid receptor in rat vas deferens assessed as inhibition of electrically evoked contractions; type: tissue-based
Summary of the method: (§2)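 Rat vas deferens, electrically stimulated; depression of contractions recorded over five increasing concentrations. Each concentration is the mean from six different tissues. ID50 derived from log-probit plots. The relative value and ratio are expressed against natural sheep beta-endorphin.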

[8] = biological target: T1, Opioid receptor (Rattus norvegicus); test: Modulation of opioid receptor in rat vas deferens assessed as inhibition of electrically evoked contractions relative to natural sheep beta-endorphin; type: tissue-based; design: scale not given: the % may be the effect or the level left; summary of the method: as §2
Cavia porcellus [9] = organism: Cavia porcellus; test: Modulation of opioid receptor in guinea pig ileum assessed as inhibition of electrically evoked contractions; type: tissue-based
Summary of the method: (§3)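 Guinea pig ileum, electrically stimulated; depression of contractions measured. Each tissue received increasing concentrations of only one compound, to avoid tachyphylaxis seen with repeat doses given 30 min apart. ID50 taken from log-probit plots of five increasing concentrations, each the mean from six tissues. The relative value is expressed against natural sheep beta-endorphin.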

Cavia porcellus [10] = organism: Cavia porcellus; test: Modulation of opioid receptor in guinea pig ileum assessed as inhibition of electrically evoked contractions relative to natural sheep beta-endorphin; type: tissue-based; design: scale not given: the % may be the effect or the level left; summary of the method: as §3

## CC[C@H](C)[C@H](NC(=O)[C@H](C)NC(=O)[C@H](CC(N)=O)NC(=O)[C@H](CCCCN)NC(=O)[C@H](Cc1ccccc1)NC(=O)[C@H](CC(C)C)NC(=O)[C@@H](NC(=O)[C@@H](NC(=O)[C@H](CC(C)C)NC(=O)[C@@H]1CCCN1C(=O)[C@@H](NC(=O)[C@H](CCC(N)=O)NC(=O)[C@H](CO)NC(=O)[C@H](CCCCN)NC(=O)[C@H](CCC(=O)O)NC(=O)[C@H](CO)NC(=O)[C@@H](NC(=O)[C@H](CC[S+](C)[O-])NC(=O)[C@H](Cc1ccccc1)N(C)C(=O)CNC(=O)[C@@H](C)NC(=O)[C@@H](N)Cc1ccc(O)cc1)[C@@H](C)O)[C@@H](C)O)C(C)C)[C@@H](C)O)C(=O)N[C@H](C(=O)N[C@@H](CCCCN)C(=O)N[C@@H](CC(N)=O)C(=O)N[C@@H](C)C(=O)N[C@@H](Cc1ccc(O)cc1)C(=O)N[C@@H](CCCCN)C(=O)N[C@@H](CCCCN)C(=O)NCC(=O)N[C@@H](CCC(=O)O)C(=O)O)[C@@H](C)CC (some centres undefined)
[1]
  Rf: 0.21
[2]
  Rf: 0.42
[3]
  Rf: 0.061
[4]
  Rf: 0.47

## BETA-ENDORPHIN [listing 1 of 2 here]
[1]
  Rf: 0.2
[2]
  Rf: 0.45
[3]
  Rf: 0.077
[4]
  Rf: 0.47

## BETA-ENDORPHIN [listing 2 of 2 here]
[5]
  ID50: 10 nM
[6]
  Activity: 100%
[7]
  ID50: 130 nM
[8]
  Activity: 100%
Cavia porcellus [9]
  ID50: 27 nM
Cavia porcellus [10]
  Activity: 100%

Source: ChEMBL document CHEMBL3244050, “Synthesis and biological activity of beta-endorphin and analogues. Additional evidence for multiple opiate receptors” (J Med Chem, 1978)
